In brackets after ≈: the same amount, converted by molar mass.
Legend:
[1] = system: Staphylococcus aureus; assay: Antimicrobial activity against Staphylococcus aureus after 24 hrs by broth microdilution method; format: functional
Method in brief: (§1)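 Broth microdilution following NCCLS M7-A4; ATCC strains and clinical isolates from a provincial hospital.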

[2] = system: Staphylococcus aureus; assay: Antimicrobial activity against methicillin-susceptible Staphylococcus aureus after 24 hrs by broth microdilution method; format: functional; method in brief: as §1
[3] = system: Staphylococcus aureus; assay: Antimicrobial activity against methicillin-resistant Staphylococcus aureus after 24 hrs by broth microdilution method; format: functional
Method in brief: (§2)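 Broth microdilution following NCCLS M7-A4, using ATCC strains and clinical isolates from a provincial hospital.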

[4] = system: Staphylococcus epidermidis; assay: Antimicrobial activity against Staphylococcus epidermidis after 24 hrs by broth microdilution method; format: functional; method in brief: as §1
[5] = system: Escherichia coli; assay: Antimicrobial activity against Escherichia coli isolate 1 after 24 hrs by broth microdilution method; format: functional; details: isolate 1, 24 h; method in brief: as §1
[6] = system: Escherichia coli; assay: Antimicrobial activity against Escherichia coli isolate 2 after 24 hrs by broth microdilution method; format: functional; details: isolate 2, 24 h; method in brief: as §1
[7] = system: Staphylococcus aureus; assay: Antimicrobial activity against Staphylococcus aureus OXFORD after 24 hrs by broth microdilution method; format: functional; method in brief: as §2
[8] = system: Staphylococcus aureus; assay: Antimicrobial activity against Staphylococcus aureus WCUH29 after 24 hrs by broth microdilution method; format: functional; details: WCUH29, 24 h; method in brief: as §1
[9] = system: Enterococcus faecalis; assay: Antimicrobial activity against Enterococcus faecalis Isolate 1 after 24 hrs by broth microdilution method; format: functional; details: Isolate 1, 24 h; method in brief: as §1
[10] = system: Enterococcus faecium; assay: Antimicrobial activity against Enterococcus faecium X7501 after 24 hrs by broth microdilution method; format: functional; details: X7501, 24 h; method in brief: as §1
[11] = system: Haemophilus influenzae; assay: Antimicrobial activity against Haemophilus influenzae Q1 after 24 hrs by broth microdilution method; format: functional; details: Q1, 24 h; method in brief: as §1
[12] = system: Haemophilus influenzae; assay: Antimicrobial activity against Haemophilus influenzae H128 after 24 hrs by broth microdilution method; format: functional; details: H128, 24 h; method in brief: as §1
[13] = system: Haemophilus influenzae; assay: Antimicrobial activity against AcrA-deficient Haemophilus influenzae H128 after 24 hrs by broth microdilution method; format: functional; details: H128, 24 h; method in brief: as §1
[14] = system: Moraxella catarrhalis; assay: Antimicrobial activity against Moraxella catarrhalis 1502 after 24 hrs by broth microdilution method; format: functional; details: Moraxella catarrhalis, 1502, 24 h; method in brief: as §1
[15] = system: Streptococcus pneumoniae; assay: Antimicrobial activity against Streptococcus pneumoniae 1629 after 24 hrs by broth microdilution method; format: functional; details: Streptococcus pneumoniae, 1629, 24 h; method in brief: as §1
[16] = system: Streptococcus pneumoniae; assay: Antimicrobial activity against Streptococcus pneumoniae N1387 after 24 hrs by broth microdilution method; format: functional; details: N1387, 24 h; method in brief: as §1
[17] = system: Streptococcus pneumoniae; assay: Antimicrobial activity against Streptococcus pneumoniae ERY2 after 24 hrs by broth microdilution method; format: functional; details: ERY2, 24 h; method in brief: as §1
[18] = system: Escherichia coli; assay: Antimicrobial activity against Escherichia coli isolate 3 after 24 hrs by broth microdilution method; format: functional; details: isolate 3, 24 h; method in brief: as §1
[19] = system: Streptococcus pyogenes; assay: Antimicrobial activity against Streptococcus pyogenes 1307006P after 24 hrs by broth microdilution method; format: functional; method in brief: as §1
[20] = system: Streptococcus pyogenes; assay: Antimicrobial activity against Streptococcus pyogenes 1308007P after 24 hrs by broth microdilution method; format: functional; method in brief: as §1
[21] = molecular target: T1, hERG (KCNH2) (Homo sapiens, UniProt Q12809); assay: Inhibition of human ERG at 1 uM
[22] = Half life in Sprague-Dawley rat at 5 mg/kg, iv; format: ADME, organism-based; design: dose 5 mg/kg, route intravenous; details: in vivo
[23] = Mean residence time (0 to t) in Sprague-Dawley rat at 5 mg/kg, iv; format: ADME, organism-based; design: dose 5 mg/kg, route intravenous; details: in vivo
[24] = AUC (0 to t) in Sprague-Dawley rat at 5 mg/kg, iv; format: ADME, organism-based; design: dose 5 mg/kg, route intravenous; details: plasma
[25] = AUC (0 to infinity) in Sprague-Dawley rat at 5 mg/kg, iv; format: ADME, organism-based; design: time infinity, dose 5 mg/kg, route intravenous; details: plasma
[26] = Clearance in Sprague-Dawley rat at 5 mg/kg, iv; format: ADME, organism-based; design: dose 5 mg/kg, route intravenous; details: in vivo
[27] = Volume of distribution at steady state in Sprague-Dawley rat at 5 mg/kg, iv; format: ADME, organism-based; design: dose 5 mg/kg, route intravenous; details: in vivo, read-out: Vdss
[28] = Cmax in Sprague-Dawley rat at 25 mg/kg, po; format: ADME, organism-based; design: dose 25 mg/kg, route oral; details: in vivo
[29] = Tmax in Sprague-Dawley rat at 25 mg/kg, po; format: ADME, organism-based; design: dose 25 mg/kg, route oral; details: in vivo
[30] = Half life in Sprague-Dawley rat at 25 mg/kg, po; format: ADME, organism-based; design: dose 25 mg/kg, route oral; details: in vivo
[31] = AUC (0 to t) in Sprague-Dawley rat at 25 mg/kg, po; format: ADME, organism-based; design: dose 25 mg/kg, route oral; details: plasma
[32] = AUC (0 to infinity) in Sprague-Dawley rat at 25 mg/kg, po; format: ADME, organism-based; design: dose 25 mg/kg, route oral, time infinity; details: plasma
[33] = Mean residence time (0 to t) in Sprague-Dawley rat at 25 mg/kg, po; format: ADME, organism-based; design: dose 25 mg/kg, route oral; details: in vivo
[34] = Oral bioavailability in Sprague-Dawley rat at 25 mg/kg; format: ADME, organism-based; details: in vivo
[35] = molecular target: T1, hERG (KCNH2); assay: Inhibition of human ERG at 10 uM
[36] = system: Staphylococcus epidermidis; assay: Antimicrobial activity against methicillin-resistant Staphylococcus epidermidis after 24 hrs by broth microdilution method; format: functional; method in brief: as §2
[37] = system: Staphylococcus epidermidis; assay: Antimicrobial activity against methicillin-susceptible Staphylococcus epidermidis after 24 hrs by broth microdilution method; format: functional; method in brief: as §1
[38] = system: Enterococcus faecalis; assay: Antimicrobial activity against Enterococcus faecalis after 24 hrs by broth microdilution method; format: functional; method in brief: as §1
[39] = system: Moraxella catarrhalis; assay: Antimicrobial activity against Moraxella catarrhalis after 24 hrs by broth microdilution method; format: functional; method in brief: as §1
[40] = system: Streptococcus pneumoniae; assay: Antimicrobial activity against penicillin-resistant Streptococcus pneumoniae after 24 hrs by broth microdilution method; format: functional; method in brief: as §2

T1 sequence (Q12809 whole entry): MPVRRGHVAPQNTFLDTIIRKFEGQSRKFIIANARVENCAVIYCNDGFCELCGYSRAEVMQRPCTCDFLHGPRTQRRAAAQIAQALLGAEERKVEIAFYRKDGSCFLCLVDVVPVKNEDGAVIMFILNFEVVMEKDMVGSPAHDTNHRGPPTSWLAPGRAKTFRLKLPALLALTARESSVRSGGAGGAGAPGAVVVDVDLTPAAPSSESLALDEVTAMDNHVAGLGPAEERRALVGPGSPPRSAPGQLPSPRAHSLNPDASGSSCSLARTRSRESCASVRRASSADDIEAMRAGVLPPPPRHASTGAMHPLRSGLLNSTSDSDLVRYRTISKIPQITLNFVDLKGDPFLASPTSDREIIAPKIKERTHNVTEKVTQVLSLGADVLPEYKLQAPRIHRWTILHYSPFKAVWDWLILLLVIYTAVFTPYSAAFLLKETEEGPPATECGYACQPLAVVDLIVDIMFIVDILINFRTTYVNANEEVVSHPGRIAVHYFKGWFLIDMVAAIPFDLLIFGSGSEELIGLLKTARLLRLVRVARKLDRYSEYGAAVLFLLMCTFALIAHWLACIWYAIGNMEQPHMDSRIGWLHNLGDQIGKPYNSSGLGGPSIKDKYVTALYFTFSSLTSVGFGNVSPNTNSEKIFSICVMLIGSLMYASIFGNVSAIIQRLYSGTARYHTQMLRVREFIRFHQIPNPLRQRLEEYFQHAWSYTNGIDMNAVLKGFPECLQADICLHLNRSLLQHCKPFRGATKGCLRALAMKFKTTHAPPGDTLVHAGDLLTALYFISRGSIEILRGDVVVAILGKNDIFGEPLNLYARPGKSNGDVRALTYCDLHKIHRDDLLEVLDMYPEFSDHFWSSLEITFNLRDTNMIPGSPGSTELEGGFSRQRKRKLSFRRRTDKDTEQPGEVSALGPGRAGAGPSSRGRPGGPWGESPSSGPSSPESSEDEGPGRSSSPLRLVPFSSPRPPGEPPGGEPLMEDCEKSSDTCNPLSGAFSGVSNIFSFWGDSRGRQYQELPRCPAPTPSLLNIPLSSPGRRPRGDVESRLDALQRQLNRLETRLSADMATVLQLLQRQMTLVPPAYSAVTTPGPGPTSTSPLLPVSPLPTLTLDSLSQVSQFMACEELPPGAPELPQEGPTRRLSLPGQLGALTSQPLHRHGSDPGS

Row | Compound | MIC [1] | MIC [2] | MIC [3] | MIC [4] | MIC [5] | MIC [6] | MIC [7] | MIC [8] | MIC [9] | MIC [10] | MIC [11] | MIC [12] | MIC [13] | MIC [14] | MIC [15] | MIC [16] | MIC [17] | MIC [18] | MIC [19] | MIC [20] | further results
1 | O=CN(O)C[C@@H](CC1CCCC1)C(=O)N1CC=C[C@H]1C(=O)Nc1ccc(F)cc1 | 0.25 µg/mL (≈ 0.62 µM) | 0.5 µg/mL (≈ 1.24 µM) | 0.25 µg/mL (≈ 0.62 µM) | 1 µg/mL (≈ 2.48 µM) | 32 µg/mL (≈ 79.3 µM) | 64 µg/mL (≈ 159 µM) | 1 µg/mL (≈ 2.48 µM) | 0.125 µg/mL (≈ 0.31 µM) | 2 µg/mL (≈ 4.96 µM) | 1 µg/mL (≈ 2.48 µM) | 2 µg/mL (≈ 4.96 µM) | 2 µg/mL (≈ 4.96 µM) | ≤ 0.06 µg/mL | ≤ 0.06 µg/mL | 1 µg/mL (≈ 2.48 µM) | 0.5 µg/mL (≈ 1.24 µM) | 1 µg/mL (≈ 2.48 µM) | 32 µg/mL (≈ 79.3 µM) | 0.25 µg/mL (≈ 0.62 µM) | 0.25 µg/mL (≈ 0.62 µM) | –
2 | C=C1C[C@@H](C(=O)Nc2ccc(F)cn2)N(C(=O)[C@H](CCCC)CN(O)C=O)C1 | 0.5 µg/mL (≈ 1.27 µM) | 1 µg/mL (≈ 2.55 µM) | 0.125 µg/mL (≈ 0.319 µM) | 0.25 µg/mL (≈ 0.637 µM) | 32 µg/mL (≈ 81.5 µM) | > 64 µg/mL | 4 µg/mL (≈ 10.2 µM) | 0.5 µg/mL (≈ 1.27 µM) | 32 µg/mL (≈ 81.5 µM) | 4 µg/mL (≈ 10.2 µM) | 16 µg/mL (≈ 40.8 µM) | 16 µg/mL (≈ 40.8 µM) | 0.5 µg/mL (≈ 1.27 µM) | 0.25 µg/mL (≈ 0.637 µM) | 16 µg/mL (≈ 40.8 µM) | 4 µg/mL (≈ 10.2 µM) | 8 µg/mL (≈ 20.4 µM) | > 64 µg/mL | 4 µg/mL (≈ 10.2 µM) | 4 µg/mL (≈ 10.2 µM) | –
3 | O=CN(O)C[C@@H](CC1CCCC1)C(=O)N1CC=C[C@H]1C(=O)Nc1ccccc1 | 4 µg/mL (≈ 10.4 µM) | 4 µg/mL (≈ 10.4 µM) | 1 µg/mL (≈ 2.59 µM) | 0.5 µg/mL (≈ 1.3 µM) | 32 µg/mL (≈ 83 µM) | 32 µg/mL (≈ 83 µM) | 1 µg/mL (≈ 2.59 µM) | 0.125 µg/mL (≈ 0.324 µM) | > 64 µg/mL | 1 µg/mL (≈ 2.59 µM) | 2 µg/mL (≈ 5.19 µM) | 2 µg/mL (≈ 5.19 µM) | ≤ 0.06 µg/mL | ≤ 0.06 µg/mL | 2 µg/mL (≈ 5.19 µM) | 0.5 µg/mL (≈ 1.3 µM) | 1 µg/mL (≈ 2.59 µM) | 64 µg/mL (≈ 166 µM) | 0.25 µg/mL (≈ 0.649 µM) | 0.5 µg/mL (≈ 1.3 µM) | –
4 | Cc1cnc(NC(=O)[C@@H]2C=CCN2C(=O)[C@H](CC2CCCC2)CN(O)C=O)s1 | 0.0312 µg/mL (≈ 0.0769 µM) | 0.25 µg/mL (≈ 0.615 µM) | 0.125 µg/mL (≈ 0.307 µM) | 0.0625 µg/mL (≈ 0.154 µM) | 16 µg/mL (≈ 39.4 µM) | 16 µg/mL (≈ 39.4 µM) | 0.25 µg/mL (≈ 0.615 µM) | ≤ 0.06 µg/mL | 2 µg/mL (≈ 4.92 µM) | 0.5 µg/mL (≈ 1.23 µM) | 2 µg/mL (≈ 4.92 µM) | 2 µg/mL (≈ 4.92 µM) | ≤ 0.06 µg/mL | ≤ 0.06 µg/mL | 0.5 µg/mL (≈ 1.23 µM) | 0.25 µg/mL (≈ 0.615 µM) | 0.5 µg/mL (≈ 1.23 µM) | 32 µg/mL (≈ 78.7 µM) | 0.25 µg/mL (≈ 0.615 µM) | 0.5 µg/mL (≈ 1.23 µM) | inhibition at 1 µM [21]: 5.38%; half-life [22]: 2.68 h; MRT last [23]: 1.24 h; AUC(0-t) [24]: 4700 ng·h/mL; AUC(0-inf) [25]: 4700 ng·h/mL; clearance [26]: 18.6 mL/min/kg; Vd [27]: 1.37 L/kg; Cmax [28]: 4560 ng/mL; Tmax [29]: 0.625 h; half-life [30]: 3.31 h; AUC(0-t) [31]: 12200 ng·h/mL; AUC(0-inf) [32]: 12300 ng·h/mL; MRT last [33]: 3.39 h; bioavailability [34]: 52.3%; inhibition at 10 µM [35]: 15.9%
5 | CCCC[C@H](CN(O)C=O)C(=O)N1[C@H](C(=O)Nc2ncc(C)s2)C[C@H]2CCCC[C@@H]21 | 8 µg/mL (≈ 18.3 µM) | 8 µg/mL (≈ 18.3 µM) | 8 µg/mL (≈ 18.3 µM) | – | – | – | – | – | – | – | – | – | – | – | – | – | – | – | – | – | MIC [36]: 16 µg/mL (≈ 36.6 µM); MIC [37]: 0.5 µg/mL (≈ 1.15 µM); MIC [38]: > 16 µg/mL; MIC [39]: 0.03 µg/mL (≈ 0.0687 µM); MIC [40]: 0.03 µg/mL (≈ 0.0687 µM)
6 | CCCC[C@H](CN(O)C=O)C(=O)N1C[C@@H](F)C[C@H]1C(=O)Nc1ncc(C)s1 | 8 µg/mL (≈ 20 µM) | 8 µg/mL (≈ 20 µM) | 8 µg/mL (≈ 20 µM) | – | – | – | – | – | – | – | – | – | – | – | – | – | – | – | – | – | MIC [36]: 8 µg/mL (≈ 20 µM); MIC [37]: 4 µg/mL (≈ 9.99 µM); MIC [38]: > 16 µg/mL; MIC [39]: 0.25 µg/mL (≈ 0.624 µM); MIC [40]: 0.06 µg/mL (≈ 0.15 µM)
